One block for each molecule: values may come before it. Calls of active or inactive are those of the source. The calls are words filed in the database; no cut-off is given here.
Experiments:
[1] = molecular target: DNA ligase 1 (Homo sapiens) (UniProt P18858); assay: Inhibition of human Lig1 at 10 uM using double strand nicked DNA as substrate after 30 mins in presence of ATP by acrylamide-based fluorescence-assay
Method in brief: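 Cy3-labelled nicked duplex (52-mer annealed to 25- and 27-mers; 1 pmol) with purified hLigI (0.2 pmol) in 50 mM Tris-Cl pH 7.5, 10 mM MgCl2, 0.25 mg/mL BSA, 100 mM NaCl, 500 µM ATP. Compound at 10 μM; 30 min at 37 °C. Stopped with formamide/EDTA; ligated and unligated strands separated on 7 M urea/12% denaturing gel. Triplicate.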

DNA [2] = assay: Binding affinity to Escherichia coli pUC18 DNA assessed as protection against DNase1-mediated cleavage at 500 uM preincubated for 30 mins followed by DNase1 addition measured after 5 mins by 1% agarose gel based UV-transilluminator analysis; type: nucleic-acid assay
Method in brief: (§1)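 Linearized pUC18 plasmid DNA (100 ng) incubated with compound (250, 500, 700 μM) or controls (doxorubicin 100 μM; DAPI, methyl green, ampicillin 500 μM) for 30 min at 37 °C in ligation-like buffer. DNase I 0.0025 U added for 5 min at 37 °C, stopped with urea/EDTA buffer, resolved on 1% agarose and imaged under UV.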

DNA [3] = assay: Binding affinity to Escherichia coli pUC18 DNA assessed as protection against DNase1-mediated cleavage at 250 to 700 uM preincubated for 30 mins followed by DNase1 addition measured after 5 mins by 1% agarose gel based UV-transilluminator analysis; type: nucleic-acid assay; method in brief: as §1
DLD-1 [4] = assay: Induction of apoptosis in human DLD1 cells assessed as early apoptotic cells at 10 uM after 48 hrs by Annexin V-FITC/propidium iodide staining-based flow cytometric method relative to control; type: functional
Method in brief: (§2)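 DLD-1 cells exposed to 2.5, 5 and 10 μM for 48 h, harvested, washed in cold PBS and stained with Annexin V-FITC and PI in binding buffer at room temperature in the dark. Analysed by flow cytometry; early and late apoptotic fractions averaged from three independent experiments.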

HeLa [5] = assay: Antiproliferative activity against human HeLa cells after 48 hrs by MTT assay; type: functional, cell-based
Method in brief: (§3)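 Cells seeded and allowed to adhere overnight, then given compound from 10 mM DMSO stock; DMSO alone as vehicle control. Grown 48 h, MTT (5 mg/ml) added for 3 h, formazan dissolved in DMSO, absorbance read at 590 nm. % inhibition = (A control − A treated)/A control × 100; three independent biological replicates. Single-point screen at 10 μM; IC50 from three independent experiments.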

DLD-1 [6] = assay: Induction of apoptosis in human DLD1 cells assessed as early apoptotic cells at 5 uM after 48 hrs by Annexin V-FITC/propidium iodide staining-based flow cytometric method relative to control; type: functional; method in brief: as §2
DLD-1 [7] = assay: Induction of apoptosis in human DLD1 cells assessed as late apoptotic cells at 5 uM after 48 hrs by Annexin V-FITC/propidium iodide staining-based flow cytometric method relative to control; type: functional; method in brief: as §2
DLD-1 [8] = assay: Antiproliferative activity against human DLD1 cells after 48 hrs by MTT assay; type: functional, cell-based; conditions: DLD-1, 48 h; method in brief: as §3
[9] = molecular target: DNA ligase 1 (Homo sapiens) (UniProt P18858); assay: Competitive inhibition of human Lig1 using non-ligatable double stranded nicked DNA as substrate after 2 hrs in presence of ATP by EMSA
Method in brief: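 Purified hLigI (10 pmol) with compound (31.25–500 μM) and 2 pmol 5'-FAM-labelled non-ligatable nicked duplex (dideoxy 3' end). Buffer: 50 mM Tris-Cl pH 7.5, 10 mM MgCl2, 0.25 mg/ml BSA, 100 mM NaCl, plus ATP. Incubated 2 h on ice, then 6.5% native PAGE. Three independent experiments.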

[10] = molecular target: T1, DNA ligase 3 (Homo sapiens) (UniProt P49916); assay: Inhibition of human Lig3beta at 10 uM using double strand nicked DNA as substrate at 3.125 to 50 uM after 30 mins in presence of ATP by acrylamide-based fluorescence-assay
T1 sequence (whole entry): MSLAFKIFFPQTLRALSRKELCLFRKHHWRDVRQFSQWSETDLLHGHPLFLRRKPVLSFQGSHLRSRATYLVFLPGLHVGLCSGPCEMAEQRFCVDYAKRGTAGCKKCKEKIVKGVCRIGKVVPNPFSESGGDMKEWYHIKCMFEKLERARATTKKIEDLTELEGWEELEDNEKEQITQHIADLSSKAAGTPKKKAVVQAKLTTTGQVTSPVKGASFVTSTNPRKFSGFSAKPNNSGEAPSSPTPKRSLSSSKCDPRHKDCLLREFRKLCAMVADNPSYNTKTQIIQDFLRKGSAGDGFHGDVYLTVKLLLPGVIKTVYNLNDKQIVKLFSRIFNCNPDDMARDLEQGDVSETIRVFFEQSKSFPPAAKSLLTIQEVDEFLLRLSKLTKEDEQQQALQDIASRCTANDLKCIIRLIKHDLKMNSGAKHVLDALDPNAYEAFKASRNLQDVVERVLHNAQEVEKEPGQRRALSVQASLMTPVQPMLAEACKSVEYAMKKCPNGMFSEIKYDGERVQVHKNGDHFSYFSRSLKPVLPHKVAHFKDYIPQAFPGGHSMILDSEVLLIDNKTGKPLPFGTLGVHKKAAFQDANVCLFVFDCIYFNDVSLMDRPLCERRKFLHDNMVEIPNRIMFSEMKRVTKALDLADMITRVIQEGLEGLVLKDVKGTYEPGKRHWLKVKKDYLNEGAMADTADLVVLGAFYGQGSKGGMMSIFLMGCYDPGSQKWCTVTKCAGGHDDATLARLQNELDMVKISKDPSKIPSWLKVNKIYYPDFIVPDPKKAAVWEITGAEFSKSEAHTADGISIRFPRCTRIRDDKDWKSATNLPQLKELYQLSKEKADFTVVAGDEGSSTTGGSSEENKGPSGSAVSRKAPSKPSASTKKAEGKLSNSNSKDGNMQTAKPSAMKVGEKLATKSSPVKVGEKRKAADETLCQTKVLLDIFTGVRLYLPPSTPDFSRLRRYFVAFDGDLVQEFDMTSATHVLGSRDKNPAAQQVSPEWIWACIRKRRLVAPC

DLD-1 [11] = assay: Induction of apoptosis in human DLD1 cells after 48 hrs by Annexin V-FITC/propidium iodide staining-based flow cytometric method; type: functional, cell-based; method in brief: as §2
4T1 (Mus musculus) = assay: Antiproliferative activity against mouse 4T1 cells at 10 uM after 48 hrs by MTT assay
HEK293 = assay: Cytotoxicity against HEK293 cells after 48 hrs by MTT assay; type: cell-based; conditions: Homo sapiens, HEK293, 48 h
DLD-1 [12] = assay: Inhibition of colony formation of human DLD1 cells by crystal violet staining based assay; type: functional, cell-based
Method in brief: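 400 DLD-1 cells per well grown overnight in RPMI/10% FBS, then exposed to 1.25, 2.5 and 5 μM for 24 or 48 h. Medium replaced and colonies grown a further 10 days, medium changed every third day. Fixed and stained with 0.5% crystal violet/6% glutaraldehyde for 30 min at room temperature, then imaged.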

HepG2 [13] = assay: Antiproliferative activity against human HepG2 cells after 48 hrs by MTT assay; type: functional, cell-based; conditions: HepG2, 48 h; method in brief: as §3
DLD-1 [14] = assay: Induction of apoptosis in human DLD1 cells assessed as late apoptotic cells at 10 uM after 48 hrs by Annexin V-FITC/propidium iodide staining-based flow cytometric method relative to control; type: functional; method in brief: as §2
HeLa [15] = assay: Antiproliferative activity against human HeLa cells at 10 uM after 48 hrs by MTT assay; type: functional, cell-based; method in brief: as §3
MDA-MB-231 [16] = assay: Antiproliferative activity against human MDA-MB-231 cells after 48 hrs by MTT assay; type: functional, cell-based; conditions: MDA-MB-231, 48 h; method in brief: as §3
DLD-1 [17] = assay: Antiproliferative activity against human DLD1 cells at 10 uM after 48 hrs by MTT assay; type: functional, cell-based; method in brief: as §3
[18] = molecular target: LIG4/XRCC4 (Homo sapiens) (UniProt P49917+Q13426); assay: Inhibition of human DNA Lig4/[…] at 10 uM using double strand nicked DNA as substrate after 30 mins in presence of ATP by acrylamide-based fluorescence-assay; type: protein-complex assay
DLD-1 [19] = assay: Induction of apoptosis in 3D-spheroids of human DLD1 cells assessed as increase in cell death after 72 hrs by FDA/propidium iodide dye based phase contrast microscopy; type: functional
Method in brief: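 DLD-1 spheroids formed by hanging drop (5×10^3 cells/10 μL RPMI, 3 days, 37 °C, 5% CO2), moved to 0.7% agarose-coated wells and grown 7 days. Treated 72 h at 25, 12.5 and 6.25. Stained with FDA 2 μg/ml and PI 20 μg/ml for 20 min in the dark; imaged by fluorescence microscopy.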

[20] = molecular target: T2, DNA ligase (Enterobacteria phage T4) (UniProt P00970); assay: Inhibition of T4 DNA ligase at 10 uM using double strand nicked DNA as substrate at 3.125 to 50 uM after 30 mins in presence of ATP by acrylamide-based fluorescence-assay; conditions: Tequatrovirus T4
T2 sequence (whole entry): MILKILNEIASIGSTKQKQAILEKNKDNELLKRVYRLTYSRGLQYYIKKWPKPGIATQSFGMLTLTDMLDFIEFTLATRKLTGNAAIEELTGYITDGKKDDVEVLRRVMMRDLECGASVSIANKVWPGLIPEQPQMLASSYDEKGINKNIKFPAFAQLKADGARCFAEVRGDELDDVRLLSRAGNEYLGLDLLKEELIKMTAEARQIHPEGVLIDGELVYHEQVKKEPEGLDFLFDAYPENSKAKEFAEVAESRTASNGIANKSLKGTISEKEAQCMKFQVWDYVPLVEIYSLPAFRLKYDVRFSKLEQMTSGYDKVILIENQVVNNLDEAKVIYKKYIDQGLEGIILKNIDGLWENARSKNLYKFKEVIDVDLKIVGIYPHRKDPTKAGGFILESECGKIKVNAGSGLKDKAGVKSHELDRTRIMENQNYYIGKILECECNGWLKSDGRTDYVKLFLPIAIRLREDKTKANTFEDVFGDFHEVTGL

DLD-1 [21] = assay: Anti-migratory activity in human DLD1 cells at 2.5 to 5 uM after 12 to 48 hrs by wound healing assay; type: functional, cell-based
Method in brief: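 DLD-1 monolayer at 70-80% confluence scratched with a pipette tip, then exposed to 2.5 and 5 μM for 12, 24 and 48 h (methods state 12, 24, 36 h). Wound imaged by phase-contrast microscopy; % open area quantified at each time point. Mean of three independent experiments.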

[22] = Antiproliferative activity against mouse 4T1 cells after 48 hrs by MTT assay
HepG2 [23] = assay: Antiproliferative activity against human HepG2 cells at 10 uM after 48 hrs by MTT assay; type: functional, cell-based; method in brief: as §3
MDA-MB-231 [24] = assay: Antiproliferative activity against human MDA-MB-231 cells at 10 uM after 48 hrs by MTT assay; type: functional, cell-based; method in brief: as §3

DNA ligase 1 (Homo sapiens), sequence (P18858 whole entry): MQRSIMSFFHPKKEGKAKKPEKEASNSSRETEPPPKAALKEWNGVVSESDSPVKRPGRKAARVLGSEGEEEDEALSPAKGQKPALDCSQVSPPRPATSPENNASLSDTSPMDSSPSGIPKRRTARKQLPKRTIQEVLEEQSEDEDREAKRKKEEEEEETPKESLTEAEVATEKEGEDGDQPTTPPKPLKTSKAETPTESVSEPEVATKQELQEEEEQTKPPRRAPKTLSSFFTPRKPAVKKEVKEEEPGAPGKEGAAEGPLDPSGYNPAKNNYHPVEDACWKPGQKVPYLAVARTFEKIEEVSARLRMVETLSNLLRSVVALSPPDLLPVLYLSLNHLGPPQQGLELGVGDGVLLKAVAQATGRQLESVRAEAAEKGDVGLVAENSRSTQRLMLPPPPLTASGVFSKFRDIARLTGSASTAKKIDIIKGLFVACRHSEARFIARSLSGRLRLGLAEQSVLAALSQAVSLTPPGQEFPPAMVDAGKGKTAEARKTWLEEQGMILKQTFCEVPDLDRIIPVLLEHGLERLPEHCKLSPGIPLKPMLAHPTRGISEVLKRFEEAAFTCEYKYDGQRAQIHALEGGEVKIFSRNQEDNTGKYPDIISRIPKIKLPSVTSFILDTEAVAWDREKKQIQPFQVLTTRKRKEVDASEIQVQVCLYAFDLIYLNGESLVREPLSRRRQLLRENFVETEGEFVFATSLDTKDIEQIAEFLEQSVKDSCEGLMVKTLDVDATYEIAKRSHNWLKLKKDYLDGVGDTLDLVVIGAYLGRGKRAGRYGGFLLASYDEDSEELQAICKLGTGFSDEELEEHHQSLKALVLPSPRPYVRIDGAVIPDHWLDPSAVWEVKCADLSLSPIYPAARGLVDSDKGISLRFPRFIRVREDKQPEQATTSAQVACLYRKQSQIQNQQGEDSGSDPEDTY

SMILES: Cc1ccc(C(=O)/C=C/c2cc3c(c(C(C)(C)C)c2)OC(N)=C(C#N)C3c2c(C)[nH]c3ccc(Cl)cc23)cc1 (stereo unspecified)
inhibition [1]: > 50%

SMILES: COc1ccc(C(=O)/C=C/c2cc3c(c(C(C)(C)C)c2)OC(N)=C(C#N)C3c2c(C)[nH]c3ccccc23)cc1 (stereo unspecified)
inhibition [1]: < 20%

SMILES: Cc1[nH]c2ccccc2c1C1C(C#N)=C(N)Oc2c(C(C)C)cc(/C=C/C(=O)c3cccs3)cc21 (stereo unspecified)
Activity (4T1 (Mus musculus)): Active
Activity (HeLa [15]): Active
Activity (DLD-1 [17]): Active
inhibition [1]: < 20%
Activity (HepG2 [23]): Active
Activity (MDA-MB-231 [24]): Active

Now from value to molecule, other results behind:

inhibition [1]: < 20%
SMILES: Cc1ccc(C(=O)/C=C/c2cc3c(c(C(C)(C)C)c2)OC(N)=C(C#N)C3c2c(C)[nH]c3ccccc23)cc1 (stereo unspecified)

Activity (DNA [2]): inactive
SMILES: CC1(C)S[C@@H]2[C@H](NC(=O)[C@H](N)c3ccccc3)C(=O)N2[C@H]1C(=O)O

inhibition [1]: > 50%
SMILES: COc1ccc(C(=O)/C=C/c2cc3c(c(C(C)(C)C)c2)OC(N)=C(C#N)C3c2c(C)[nH]c3ccc(Cl)cc23)cc1 (stereo unspecified)

Activity (DNA [3]): inactive
IC50 (HeLa [5]): 6.4 µM
IC50 (DLD-1 [8]): 4.66 µM
inhibition [9]: Dose-dependent effect
inhibition [10]: inactive
IC50 (HepG2 [13]): 6.46 µM
IC50 (MDA-MB-231 [16]): 6.09 µM
inhibition [18]: Dose-dependent effect
inhibition [20]: inactive
inhibition [1]: 69.4%
IC50 [22]: 5.76 µM
SMILES: Cc1[nH]c2ccccc2c1C1C(C#N)=C(N)Oc2c1cc(/C=C/C(=O)c1cccs1)cc2C(C)(C)C (stereo unspecified)
Activity (DLD-1 [4]): 26.53%
Activity (DLD-1 [6]): 17.38%
Activity (DLD-1 [7]): 14.85%
Activity (DLD-1 [11]): Dose-dependent effect
Activity (4T1 (Mus musculus)): Active
IC50 (HEK293): 12.4 µM
inhibition (DLD-1 [12]): Dose-dependent effect
Activity (DLD-1 [14]): 50.96%
Activity (HeLa [15]): Active
Activity (DLD-1 [17]): Active
Activity (DLD-1 [19]): Active
Activity (DLD-1 [21]): Active
Activity (HepG2 [23]): Active
Activity (MDA-MB-231 [24]): Active
